According to ChEMBL document CHEMBL2016472, “Identification of NVP-BKM120 as a Potent, Selective, Orally Bioavailable Class I PI3 Kinase Inhibitor for Treating Cancer” (ACS Med Chem Lett, 2011):
Converted amounts (≈) assume the structure as drawn.

Experiments:
[1] = AUC in rat at 20 mg/kg, po; type: ADME, organism-based; parameters: dose 20 mg/kg, route oral; conditions: plasma
Method in brief: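 Female CD rats were dosed orally at 20 mg/kg, with a separate 5 mg/kg IV arm. Exposure (AUC) was taken from the plasma profile after the oral dose.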

[2] = Aqueous solubility of the compound; type: physicochemical
[3] = Volume of distribution at steady state in rat at 5 mg/kg, iv; type: ADME, organism-based; parameters: dose 5 mg/kg, route intravenous; conditions: in vivo, read-out: Vdss
Method in brief: (§1)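 Rat PK used a 5 mg/kg intravenous dose and a 20 mg/kg oral dose.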

[4] = Clearance in rat at 5 mg/kg, iv; type: ADME, organism-based; parameters: dose 5 mg/kg, route intravenous; conditions: in vivo
Method in brief: (§2)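 Female CD rats received 5 mg/kg IV (20 mg/kg PO arm). Female CD1 mice received 5 mg/kg IV (10 mg/kg PO arm). Male and female beagles and male cynomolgus monkeys each received 1 mg/kg IV (2 mg/kg PO arm). Clearance and half-life were derived from plasma concentration–time profiles after the IV dose.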

[5] = Apparent permeability from apical to basal side of human Caco2 cells; type: ADME, cell-based; conditions: Caco-2
[6] = Apparent permeability from basal to apical side of human Caco2 cells; type: ADME, cell-based; conditions: Caco-2
[7] = Solubility of the compound at pH 7; type: physicochemical; conditions: buffer
[8] = Intrinsic clearance in rat liver microsomes; type: ADME, Microsome; conditions: read-out: CLH
[9] = Intrinsic clearance in human liver microsomes; type: ADME, Microsome; conditions: read-out: CLH
[10] = Oral bioavailability in rat at 20 mg/kg; type: ADME, organism-based; conditions: in vivo; method in brief: as §1
[11] = AUC in rat at 10 mg/kg, po; type: ADME, organism-based; parameters: dose 10 mg/kg, route oral; conditions: plasma
[12] = Oral bioavailability in rat at 10 mg/kg; type: ADME, organism-based; conditions: in vivo
Method in brief: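 Rat PK used a 5 mg/kg intravenous dose and a 10 mg/kg oral dose.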

Plasma [13] = experiment: Plasma concentration in nu/nu mouse xenografted with human A2780 cells at 60 mg/kg, po; type: ADME, organism-based; parameters: dose 60 mg/kg, route oral; conditions: in vivo
Method in brief: (§3)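 A2780 tumor-bearing mice were given oral doses (3, 10, 60 and 100 mg/kg were examined). Tumor AKT Ser473 phosphorylation and plasma exposure were measured, with the 10 h time point sampled.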

[14] = Oral bioavailability in CD1 mouse at 10 mg/kg; type: ADME, organism-based; conditions: in vivo
Method in brief: (§4)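 Female CD1 mice were dosed at 5 mg/kg IV and 10 mg/kg PO.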

[15] = Volume of distribution at steady state in cynomolgus monkey at 1 mg/kg, iv; type: ADME, organism-based, Macaca fascicularis; parameters: dose 1 mg/kg, route intravenous; conditions: in vivo, read-out: Vdss
Method in brief: (§5)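 Male cynomolgus monkeys were dosed at 1 mg/kg IV and 2 mg/kg PO.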

[16] = Lipophilicity, log D at pH 7.4; type: physicochemical; conditions: buffer
[17] = Clearance in CD1 mouse at 5 mg/kg, iv; type: ADME, organism-based; parameters: dose 5 mg/kg, route intravenous; conditions: in vivo; method in brief: as §2
[18] = Half life in beagle dog at 1 mg/kg, iv; type: ADME, organism-based, Canis lupus familiaris; parameters: dose 1 mg/kg, route intravenous; conditions: in vivo; method in brief: as §2
[19] = Dissociation constant, pKa of the compound; type: physicochemical
[20] = Half life in cynomolgus monkey at 1 mg/kg, iv; type: ADME, organism-based, Macaca fascicularis; parameters: dose 1 mg/kg, route intravenous; conditions: in vivo; method in brief: as §2
[21] = Drug uptake in tumor in nu/nu mouse xenografted with human A2780 cells at 60 mg/kg, po; type: ADME, organism-based, Neoplasm; parameters: dose 60 mg/kg, route oral; conditions: in vivo, read-out: Drug uptake
Method in brief: (§6)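 A2780 tumor-bearing mice received a single oral dose. Tumors and plasma were sampled at 10 h. Tumor pAKT Ser473 was assessed for target modulation, and compound concentrations were measured in plasma and tumor.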

[22] = Clearance in beagle dog at 1 mg/kg, iv; type: ADME, organism-based, Canis lupus familiaris; parameters: dose 1 mg/kg, route intravenous; conditions: in vivo; method in brief: as §2
[23] = Half life in CD1 mouse at 5 mg/kg, iv; type: ADME, organism-based; parameters: dose 5 mg/kg, route intravenous; conditions: in vivo; method in brief: as §2
[24] = Volume of distribution at steady state in beagle dog at 1 mg/kg, iv; type: ADME, organism-based, Canis lupus familiaris; parameters: dose 1 mg/kg, route intravenous; conditions: in vivo, read-out: Vdss
Method in brief: (§7)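 Male and female beagle dogs were dosed at 1 mg/kg IV and 2 mg/kg PO.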

[25] = Oral bioavailability in beagle dog at 2 mg/kg; type: ADME, organism-based, Canis lupus familiaris; conditions: in vivo; method in brief: as §7
[26] = Oral bioavailability in CD rat at 20 mg/kg; type: ADME, organism-based; conditions: in vivo
Method in brief: (§8)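 Female CD rats were dosed at 5 mg/kg IV and 20 mg/kg PO.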

[27] = Clearance in cynomolgus monkey at 1 mg/kg, iv; type: ADME, organism-based, Macaca fascicularis; parameters: dose 1 mg/kg, route intravenous; conditions: in vivo; method in brief: as §2
[28] = Half life in CD rat at 5 mg/kg, iv; type: ADME, organism-based; parameters: dose 5 mg/kg, route intravenous; conditions: in vivo; method in brief: as §2
[29] = Oral bioavailability in cynomolgus monkey at 2 mg/kg; type: ADME, organism-based, Macaca fascicularis; conditions: in vivo; method in brief: as §5
[30] = Volume of distribution at steady state in CD1 mouse at 5 mg/kg, iv; type: ADME, organism-based; parameters: dose 5 mg/kg, route intravenous; conditions: in vivo, read-out: Vdss; method in brief: as §4
[31] = Volume of distribution at steady state in CD rat at 5 mg/kg, iv; type: ADME, organism-based; parameters: dose 5 mg/kg, route intravenous; conditions: in vivo, read-out: Vdss; method in brief: as §8
Plasma [32] = experiment: Plasma concentration in nu/nu mouse xenografted with human A2780 cells at 100 mg/kg, po; type: ADME, organism-based; parameters: dose 100 mg/kg, route oral; conditions: in vivo; method in brief: as §3
[33] = Drug uptake in tumor in nu/nu mouse xenografted with human A2780 cells at 100 mg/kg, po; type: ADME, organism-based, Neoplasm; parameters: dose 100 mg/kg, route oral; conditions: in vivo, read-out: Drug uptake; method in brief: as §6
[34] = Clearance in CD rat at 5 mg/kg, iv; type: ADME, organism-based; parameters: dose 5 mg/kg, route intravenous; conditions: in vivo; method in brief: as §2

**Q.** For `Nc1ncc(-c2cc(Nc3cnc4ccccc4c3)nc(N3CCOCC3)n2)cn1`, which AUC [1] is on record?
**A.** 7 µM·h

**Q.** Which solubility [2] does the source give for `Nc1cc(C(F)(F)F)c(-c2cc(Nc3cnc4ccccc4c3)nc(N3CCOCC3)n2)cn1` here?
**A.** 0.3 µg/mL (≈ 0.642 µM)

**Q.** What about the Vd [3] of the same compound?
**A.** 2.6 L/kg

**Q.** And the AUC [1]?
**A.** 114 µM·h

**Q.** What about the clearance [4] of the same compound?
**A.** 8 mL/min/kg

**Q.** And the Papp A→B [5]?
**A.** 1.56 ×10⁻⁶ cm/s

**Q.** What about the Papp B→A [6] of the same compound?
**A.** 2.15 ×10⁻⁶ cm/s

**Q.** For `Nc1ncc(-c2cc(Nc3cnc4ccccc4c3)nc(N3CCOCC3)n2)c(C(F)(F)F)n1`, which Vd [3] is on record?
**A.** 2.8 L/kg

**Q.** And the AUC [1]?
**A.** 26 µM·h

**Q.** And the clearance [4]?
**A.** 11 mL/min/kg

**Q.** Which solubility [7] does the source give for `Nc1ncc(-c2cc(N3CCOCC3)nc(N3CCOCC3)n2)cn1` here?
**A.** 25 µM (≈ 8.58 µg/mL)

**Q.** And the microsomal CLint [8]?
**A.** ≤ 9 µL/min/mg

**Q.** What about the microsomal CLint [9] of the same compound?
**A.** ≤ 9 µL/min/mg

**Q.** Which Vd [3] does the source give for `Nc1cc(Cl)c(-c2cc(N3CCOCC3)nc(N3CCOCC3)n2)cn1` here?
**A.** 1.11 L/kg

**Q.** What about the AUC [1] of the same compound?
**A.** 29 µM·h

**Q.** What about the solubility [7] of the same compound?
**A.** 45 µM (≈ 17 µg/mL)

**Q.** And the microsomal CLint [8]?
**A.** ≤ 9 µL/min/mg

**Q.** And the clearance [4]?
**A.** 22 mL/min/kg

**Q.** And the microsomal CLint [9]?
**A.** ≤ 9 µL/min/mg

**Q.** And the bioavailability [10]?
**A.** 69%

**Q.** Which results are given for `N#Cc1cc(N)ncc1-c1cc(N2CCOCC2)nc(N2CCOCC2)n1`?
**A.** Vd [3]: 1.6 L/kg; AUC [1]: 86 µM·h; solubility [7]: 11 µM (≈ 4.04 µg/mL); microsomal CLint [8]: ≤ 9 µL/min/mg; clearance [4]: 11 mL/min/kg; microsomal CLint [9]: ≤ 9 µL/min/mg; bioavailability [10]: 98%

**Q.** With `Nc1ncc(-c2cc(N3CCOCC3)nc(N3CCOCC3)n2)c(N)n1` as the compound, how does the AUC [11] read?
**A.** 64 µM·h

**Q.** And the Vd [3]?
**A.** 4.5 L/kg

**Q.** And the bioavailability [12]?
**A.** 68%

**Q.** What about the solubility [7] of the same compound?
**A.** 8 µM (≈ 2.87 µg/mL)

**Q.** What about the microsomal CLint [8] of the same compound?
**A.** ≤ 9 µL/min/mg

**Q.** What about the clearance [4] of the same compound?
**A.** 9 mL/min/kg

**Q.** What about the microsomal CLint [9] of the same compound?
**A.** ≤ 9 µL/min/mg

**Q.** With `Nc1ncc(-c2cc(N3CCOCC3)nc(N3CCOCC3)n2)c(=O)[nH]1` as the compound, how does the Vd [3] read?
**A.** 2.8 L/kg

**Q.** What about the AUC [1] of the same compound?
**A.** 24 µM·h

**Q.** And the solubility [7]?
**A.** 22 µM (≈ 7.91 µg/mL)

**Q.** And the microsomal CLint [8]?
**A.** ≤ 9 µL/min/mg

**Q.** And the clearance [4]?
**A.** 24 mL/min/kg

**Q.** And the microsomal CLint [9]?
**A.** ≤ 9 µL/min/mg

**Q.** What about the bioavailability [10] of the same compound?
**A.** 56%

**Q.** What does the source list for `Nc1ncc(-c2cc(N3CCOCC3)nc(N3CCOCC3)n2)c(C(F)(F)F)n1`?
**A.** Vd [3]: 2.1 L/kg; AUC [1]: 62 µM·h; solubility [7]: 61 µM (≈ 25.1 µg/mL); microsomal CLint [8]: ≤ 9 µL/min/mg; clearance [4]: 11 mL/min/kg; microsomal CLint [9]: ≤ 9 µL/min/mg; bioavailability [10]: 83%

**Q.** What does the source list for `Nc1cc(C(F)(F)F)c(-c2cc(N3CCOCC3)nc(N3CCOCC3)n2)cn1` [BUPARLISIB]?
**A.** concentration (Plasma [13]): 2000 nM; bioavailability [14]: 71%; Vd [15]: 3.1 L/kg; logD [16]: 2.9; clearance [17]: 11 mL/min/kg; half-life [18]: 6.6 h; pKa [19]: 5.1; Vd [3]: 3.1 L/kg; half-life [20]: 3.6 h; concentration [21]: 2000 nM; clearance [22]: 7.3 mL/min/kg; AUC [1]: 178 µM·h; solubility [7]: 132 µM (≈ 54.2 µg/mL); half-life [23]: 1.6 h; Vd [24]: 3.1 L/kg; bioavailability [25]: > 100%; bioavailability [26]: 50%; clearance [27]: 13 mL/min/kg; microsomal CLint [8]: ≤ 9 µL/min/mg; clearance [4]: 3 mL/min/kg; half-life [28]: 11 h; bioavailability [29]: 44%; microsomal CLint [9]: ≤ 9 µL/min/mg; Vd [30]: 1.4 L/kg; Vd [31]: 3.1 L/kg; concentration (Plasma [32]): 2000 nM; bioavailability [10]: 50%; concentration [33]: 2000 nM; clearance [34]: 3 mL/min/kg
